From ChEMBL document CHEMBL3352327, “Catechol-rhodanine derivatives: Specific and promiscuous inhibitors of Escherichia coli deoxyxylulose phosphate reductoisomerase (DXR)” (Bioorg Med Chem, 2014)
The source made the active and inactive calls. The calls are words filed in the database; no cut-off is given here.

What was measured:
[1] = molecular target: T1, 1-deoxy-D-xylulose 5-phosphate reductoisomerase (Escherichia coli K-12, UniProt P45568); assay: Inhibition of His-tagged Escherichia coli DXR pre-incubated for 2 mins before reaction initiation in presence of 160 uM NADPH in absence of 0.01% Triton X100
T1 sequence (P45568 whole entry): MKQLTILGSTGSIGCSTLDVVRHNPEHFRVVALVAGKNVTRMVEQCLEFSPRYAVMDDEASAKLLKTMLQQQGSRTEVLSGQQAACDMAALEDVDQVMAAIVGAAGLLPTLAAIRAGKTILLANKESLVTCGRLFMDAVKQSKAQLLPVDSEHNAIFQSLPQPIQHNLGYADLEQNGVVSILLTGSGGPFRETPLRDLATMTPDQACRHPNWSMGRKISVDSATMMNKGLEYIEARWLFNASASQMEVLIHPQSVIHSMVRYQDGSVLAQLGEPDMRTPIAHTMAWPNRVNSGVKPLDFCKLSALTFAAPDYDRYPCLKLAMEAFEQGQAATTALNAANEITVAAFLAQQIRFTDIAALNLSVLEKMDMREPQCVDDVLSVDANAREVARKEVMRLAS

[2] = molecular target: T1, 1-deoxy-D-xylulose 5-phosphate reductoisomerase; assay: Inhibition of His-tagged Escherichia coli DXR pre-incubated for 2 mins before reaction initiation in presence of 160 uM NADPH in presence of 0.01% Triton X100
Outline: (§1)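 His-tagged E. coli DXR at 37 °C in 50 mM Tris/HCl pH 7.5 with 3 mM MgCl2 and 2 mM DTT. Enzyme preincubated 2 min with inhibitor and 480 µM DXP, then started with NADPH (160 µM final). Run with or without 0.01% Triton X100. Final DMSO 0.4% (v/v). IC50 taken from % residual activity vs log[inhibitor]; otherwise % inhibition at 20 µM.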

[3] = molecular target: T2, 1-deoxy-D-xylulose 5-phosphate reductoisomerase (Escherichia coli K-12) (UniProt P45568); assay: Inhibition of His-tagged Escherichia coli DXR at 6 uM pre-incubated for 2 mins before reaction initiation in absence of 160 uM NADPH
T2 sequence (whole entry): T1 sequence (P45568 whole entry)
Outline: (§2)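 H-DXR in 50 mM Tris/HCl pH 7.5, 3 mM MgCl2, 2 mM DTT, 37 °C. Enzyme preincubated 2 min with inhibitor at 6 µM, with or without NADPH (160 µM). Reaction started by DXP (480 µM final) to measure residual activity.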

[4] = molecular target: T2, 1-deoxy-D-xylulose 5-phosphate reductoisomerase (Escherichia coli K-12); assay: Inhibition of His-tagged Escherichia coli DXR at 6 uM pre-incubated for 2 mins before reaction initiation in presence of 160 uM NADPH; outline: as §2
Malate dehydrogenase [5] = molecular target: T3, Malate dehydrogenase (Thermus thermophilus, UniProt P10584); assay: Inhibition of Thermus flavus MDH pre-incubated for 4 mins before reaction initiation in presence of OAA and NAPH in absence of 0.01% Triton X100 by UV-Vis spectrophotometry
T3 sequence (P10584 whole entry): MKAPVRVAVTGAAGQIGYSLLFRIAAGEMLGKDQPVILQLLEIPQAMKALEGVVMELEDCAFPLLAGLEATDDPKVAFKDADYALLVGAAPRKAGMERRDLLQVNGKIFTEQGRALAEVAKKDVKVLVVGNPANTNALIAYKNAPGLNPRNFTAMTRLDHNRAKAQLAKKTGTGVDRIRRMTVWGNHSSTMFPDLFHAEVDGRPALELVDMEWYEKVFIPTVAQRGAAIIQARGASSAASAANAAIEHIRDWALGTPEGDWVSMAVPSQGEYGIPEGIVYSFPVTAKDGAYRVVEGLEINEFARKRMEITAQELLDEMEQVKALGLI
Outline: (§3)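 MDH in 50 mM Tris/HCl pH 7.5 at 37 °C. Preincubated 4 min with inhibitor, with or without 0.01% (w/v) Triton X100. Reaction started by successive addition of oxaloacetate (250 µM final) and NADH (160 µM final). Initial rates followed as A340 decrease. At least duplicate; 0.4% DMSO final.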

Malate dehydrogenase [6] = molecular target: T3, Malate dehydrogenase; assay: Inhibition of Thermus flavus MDH pre-incubated for 4 mins before reaction initiation in presence of OAA and NAPH in presence of 0.01% Triton X100 by UV-Vis spectrophotometry; outline: as §3
[7] = Lipophilicity, log P of the compound; assay type: physicochemical; settings: octanol/water
[8] = molecular target: T1, 1-deoxy-D-xylulose 5-phosphate reductoisomerase
[9] = molecular target: T2, 1-deoxy-D-xylulose 5-phosphate reductoisomerase (Escherichia coli K-12); settings: 1 to 8 uM
[10] = molecular target: T2, 1-deoxy-D-xylulose 5-phosphate reductoisomerase (Escherichia coli K-12); assay: Inhibition of His-tagged Escherichia coli DXR at 20 uM pre-incubated for 2 mins before reaction initiation in presence of 160 uM NADPH in presence of 0.01% Triton X100; outline: as §1
[11] = molecular target: T4, Malate dehydrogenase (Thermus thermophilus) (UniProt P10584); assay: Inhibition of Thermus flavus MDH at 10 uM pre-incubated for 4 mins before reaction initiation in presence of OAA and NAPH in presence of 0.01% Triton X100 by UV-Vis spectrophotometry; outline: as §3
T4 sequence (whole entry): T3 sequence (P10584 whole entry)

[12] = molecular target: T4, Malate dehydrogenase (Thermus thermophilus); assay: Inhibition of Thermus flavus MDH at 50 uM pre-incubated for 4 mins before reaction initiation in presence of OAA and NAPH in presence of 0.01% Triton X100 by UV-Vis spectrophotometry; outline: as §3
Escherichia coli [13] = assay: Antimicrobial activity against Escherichia coli XL1 Blue at 400 nmol/4 uL by paper disc diffusion method; assay type: functional
Outline: (§4)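 Paper disc diffusion on E. coli XL1 Blue. Discs impregnated with compound dissolved in DMSO (4 µL): 400 nmol in the initial screen, then 200 to 800 nmol. Read-out is the diameter of the growth inhibition zone (mm).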

Escherichia coli [14] = assay: Antimicrobial activity against Escherichia coli XL1 Blue at 800 nmol/4 uL by paper disc diffusion method; assay type: functional; outline: as §4
[15] = molecular target: T2, 1-deoxy-D-xylulose 5-phosphate reductoisomerase (Escherichia coli K-12); assay: Inhibition of His-tagged Escherichia coli DXR at 10 uM pre-incubated for 2 mins before reaction initiation in presence of 160 uM NADPH
[16] = molecular target: T2, 1-deoxy-D-xylulose 5-phosphate reductoisomerase (Escherichia coli K-12); settings: 10 uM
[17] = molecular target: T2, 1-deoxy-D-xylulose 5-phosphate reductoisomerase (Escherichia coli K-12); assay: Inhibition of His-tagged Escherichia coli DXR at 20 uM pre-incubated for 2 mins before reaction initiation in presence of 160 uM NADPH in absence of 0.01% Triton X100; outline: as §1
[18] = molecular target: T4, Malate dehydrogenase (Thermus thermophilus); assay: Inhibition of Thermus flavus MDH at 50 uM pre-incubated for 4 mins before reaction initiation in presence of OAA and NAPH in absence of 0.01% Triton X100 by UV-Vis spectrophotometry; outline: as §3

Row | Compound | IC50 [1] [µM] | inhibition [3] [%] | inhibition [4] [%] | IC50 (Malate dehydrogenase [5]) [µM] | inhibition [10] [%] | inhibition [11] [%] | inhibition [12] [%] | other results
1 | O=C(CN1C(=O)/C(=C/c2ccc(O)c(O)c2)SC1=S)NO | 3.8 | 70 | 29 | 3.4 | – | – | 53 | IC50 [2]: 6.1 µM; inhibition zone (IZ) (Escherichia coli [13]): 14 mm; inhibition zone (IZ) (Escherichia coli [14]): 20 mm; logP [7]: 1.8; inhibition [9]: Active
2 | Cc1ccc(Oc2ccc(NC(=O)CN3C(=O)/C(=C/c4ccc(O)c(O)c4)SC3=S)cc2)cc1 | 4.1 | 38 | 30 | 0.4 | 10 | – | < 5 | inhibition [15]: 53%; inhibition [16]: < 5%
3 | O=C(O)CN1C(=O)/C(=C/c2ccccc2)SC1=S | – | – | – | – | – | – | – | inhibition [17]: < 5%; inhibition [18]: < 5%
4 | O=C(CN1C(=O)/C(=C/c2ccc(O)c(O)c2)SC1=S)Nc1ccc(Oc2ccc(Cl)cc2)cc1 | 3.2 | 64 | 41 | 0.5 | < 5 | – | < 5 | –

More lines, in order of falling IC50 [1], values ahead:

Row | IC50 [1] [µM] | inhibition [3] [%] | inhibition [4] [%] | IC50 (Malate dehydrogenase [5]) [µM] | inhibition [10] [%] | inhibition [11] [%] | inhibition [12] [%] | Compound | other results
5 | 58 | – | – | 1.3 | – | < 5 | – | O=C(CN1C(=O)/C(=C/c2ccc(O)cc2O)SC1=S)Nc1ccc(Oc2ccc(Cl)cc2)cc1 | –
6 | 3.6 | 60 | 38 | 1 | < 5 | < 5 | – | Cc1ccc(Oc2ccc(NC(=O)CN3C(=O)/C(=C/c4cccc(O)c4O)SC3=S)cc2)cc1 | –
7 | 3.3 | 63 | 43 | 0.7 | < 5 | < 5 | – | O=C(CN1C(=O)/C(=C/c2cccc(O)c2O)SC1=S)Nc1ccc(Oc2ccc(Cl)cc2)cc1 | –
8 | 3.1 | 61 | 41 | 4.7 | – | – | – | O=C(O)CN1C(=O)/C(=C/c2ccc(O)c(O)c2)SC1=S | IC50 [2]: 4.4 µM; IC50 (Malate dehydrogenase [6]): 15 µM; logP [7]: 1; Ki [8]: 7.7 µM; alphaKi [9]: 3 µM
